The target in experiment [1] is T1, Bromodomain-containing protein 4 (Homo sapiens, UniProt O60885). Nature of the experiment: Displacement of H4Ac4 peptide from first bromodomain of human BRD4 by peptide displacement assay. The gist of the method:
(§1)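 AlphaScreen displacement of a biotinylated tetra-acetylated H4 peptide (SGRGK(Ac)GGK(Ac)GLGK(Ac)GGAK(Ac)RHRK(Biotin)) from the bromodomain. Run in duplicate on one plate.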

A short description of experiment [2]: Binding affinity to LOC93349 assessed as change in melting temperature at 100 uM by differential scanning fluorimetry. The method, boiled down: (§2)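 Thermal shift by differential scanning fluorimetry on a real-time PCR instrument. Bromodomain protein at 2 μM, compound at 100 μM, in 10 mM HEPES pH 7.5, 500 mM NaCl with SyproOrange dye diluted 1:1000. The observed melting temperature shift was measured in duplicate, and the average was reported.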
For orientation: In DSF a fluorescence change marks the thermal transition of the protein.

For experiment [3], the target named is T2, Bromodomain-containing protein 2 (Homo sapiens, UniProt P25440). Nature of the experiment: Binding affinity to second bromodomain of BRD2 assessed as change in melting temperature at 100 uM by differential scanning fluorimetry. The method, boiled down: as §2
Target sequence in this assay (P25440 whole entry, looked up): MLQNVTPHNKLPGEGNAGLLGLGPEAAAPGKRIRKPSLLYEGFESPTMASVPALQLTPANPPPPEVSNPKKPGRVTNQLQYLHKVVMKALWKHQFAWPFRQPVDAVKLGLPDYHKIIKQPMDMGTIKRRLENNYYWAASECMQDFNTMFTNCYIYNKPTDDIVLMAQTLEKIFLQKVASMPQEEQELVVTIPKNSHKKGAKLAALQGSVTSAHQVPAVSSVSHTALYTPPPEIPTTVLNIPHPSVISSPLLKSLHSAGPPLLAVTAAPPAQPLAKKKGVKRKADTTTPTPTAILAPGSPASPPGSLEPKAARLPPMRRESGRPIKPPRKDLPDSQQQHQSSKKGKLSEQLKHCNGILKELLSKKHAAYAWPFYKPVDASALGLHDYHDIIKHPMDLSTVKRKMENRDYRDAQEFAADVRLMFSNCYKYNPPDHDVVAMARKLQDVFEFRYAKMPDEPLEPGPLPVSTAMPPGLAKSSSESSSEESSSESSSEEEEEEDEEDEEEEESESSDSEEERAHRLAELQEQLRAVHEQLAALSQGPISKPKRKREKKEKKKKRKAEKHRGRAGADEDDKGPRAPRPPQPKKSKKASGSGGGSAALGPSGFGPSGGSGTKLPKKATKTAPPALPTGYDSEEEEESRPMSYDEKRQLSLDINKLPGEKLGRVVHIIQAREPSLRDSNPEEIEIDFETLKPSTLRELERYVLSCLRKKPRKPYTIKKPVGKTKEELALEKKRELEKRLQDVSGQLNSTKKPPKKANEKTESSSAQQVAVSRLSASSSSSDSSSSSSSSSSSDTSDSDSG
Experiment [4] concerns the target T3, CREB-binding protein (Homo sapiens, UniProt Q92793). Nature of the experiment: Binding affinity to CREBBP assessed as change in melting temperature at 100 uM by differential scanning fluorimetry. The method, boiled down: as §2
Experiment [5] concerns the target T1, Bromodomain-containing protein 4. Nature of the experiment: Binding affinity to first bromodomain of BRD4 assessed as change in melting temperature at 100 uM by differential scanning fluorimetry. The gist of the method:
as §2

Experiment [6] addresses T3, CREB-binding protein. Nature of the experiment: Displacement of H3K56Ac from human CREBBP by peptide displacement assay.
In experiment [7] the target is Bromodomain testis-specific protein (Homo sapiens) (UniProt Q58F21). Nature of the experiment: Binding affinity to BRDT assessed as change in melting temperature at 100 uM by differential scanning fluorimetry. The gist of the method: as §2
Experiment [8] has as its target Bromodomain-containing protein 3 (Homo sapiens) (UniProt Q15059). Put plainly: Binding affinity to first bromodomain of BRD3 assessed as change in melting temperature at 100 uM by differential scanning fluorimetry. The gist of the method: as §2
Experiment [9] deals with T1, Bromodomain-containing protein 4. Nature of the experiment: Binding affinity to second bromodomain of BRD4 assessed as change in melting temperature at 100 uM by differential scanning fluorimetry. The gist of the method: as §2
Experiment [10] deals with T2, Bromodomain-containing protein 2. Nature of the experiment: Binding affinity to first bromodomain of BRD2 assessed as change in melting temperature at 100 uM by differential scanning fluorimetry. The method, boiled down:
as §2
Target sequence in this assay (P25440 whole entry, looked up): as above

Experiment [11] shares this target. Nature of the experiment: Displacement of H4Ac4 peptide from first bromodomain of human BRD2 by peptide displacement assay. The method, boiled down: as §1
Experiment [12] has as its target Bromodomain-containing protein 3 (Homo sapiens) (UniProt Q15059). Nature of the experiment: Binding affinity to second bromodomain of BRD3 assessed as change in melting temperature at 100 uM by differential scanning fluorimetry. The gist of the method:
as §2

The target of experiment [13] is Protein polybromo-1 (Homo sapiens) (UniProt Q86U86). Nature of the experiment: Binding affinity to PB1 assessed as change in melting temperature at 100 uM by differential scanning fluorimetry. The gist of the method:
as §2

In experiment [14] the target is T4, Bromodomain adjacent to zinc finger domain protein 2B (Homo sapiens, UniProt Q9UIF8). Nature of the experiment: Binding affinity to BAZ2B assessed as change in melting temperature at 100 uM by differential scanning fluorimetry. The gist of the method: as §2
The target of experiment [15] is Histone acetyltransferase KAT2B (Homo sapiens) (UniProt Q92831). Nature of the experiment: Binding affinity to PCAF assessed as change in melting temperature at 100 uM by differential scanning fluorimetry. The method, boiled down:
as §2

Experiment [16] deals with T3, CREB-binding protein. Nature of the experiment: Inhibition of CREBBP. The gist of the method: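 AlphaScreen peptide-displacement assay with the CREBBP bromodomain, using a biotinylated H3K56Ac histone peptide as the displaced ligand. Each concentration was run in duplicate on the same plate. IC50 was obtained by sigmoidal curve fitting of the duplicate data and reported with 95% confidence intervals, taken from a single assay.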

Experiment [17] concerns the target T4, Bromodomain adjacent to zinc finger domain protein 2B. Nature of the experiment: Inhibition of BAZ2B.

By IC50 is commonly meant the concentration at which inhibition is half-maximal. A high value points to weaker potency in that assay. The ΔTm is the change in melting temperature against a reference sample.

Molecules are shown by their SMILES.

T4 sequence (Q9UIF8 whole entry, the tested form may be a part): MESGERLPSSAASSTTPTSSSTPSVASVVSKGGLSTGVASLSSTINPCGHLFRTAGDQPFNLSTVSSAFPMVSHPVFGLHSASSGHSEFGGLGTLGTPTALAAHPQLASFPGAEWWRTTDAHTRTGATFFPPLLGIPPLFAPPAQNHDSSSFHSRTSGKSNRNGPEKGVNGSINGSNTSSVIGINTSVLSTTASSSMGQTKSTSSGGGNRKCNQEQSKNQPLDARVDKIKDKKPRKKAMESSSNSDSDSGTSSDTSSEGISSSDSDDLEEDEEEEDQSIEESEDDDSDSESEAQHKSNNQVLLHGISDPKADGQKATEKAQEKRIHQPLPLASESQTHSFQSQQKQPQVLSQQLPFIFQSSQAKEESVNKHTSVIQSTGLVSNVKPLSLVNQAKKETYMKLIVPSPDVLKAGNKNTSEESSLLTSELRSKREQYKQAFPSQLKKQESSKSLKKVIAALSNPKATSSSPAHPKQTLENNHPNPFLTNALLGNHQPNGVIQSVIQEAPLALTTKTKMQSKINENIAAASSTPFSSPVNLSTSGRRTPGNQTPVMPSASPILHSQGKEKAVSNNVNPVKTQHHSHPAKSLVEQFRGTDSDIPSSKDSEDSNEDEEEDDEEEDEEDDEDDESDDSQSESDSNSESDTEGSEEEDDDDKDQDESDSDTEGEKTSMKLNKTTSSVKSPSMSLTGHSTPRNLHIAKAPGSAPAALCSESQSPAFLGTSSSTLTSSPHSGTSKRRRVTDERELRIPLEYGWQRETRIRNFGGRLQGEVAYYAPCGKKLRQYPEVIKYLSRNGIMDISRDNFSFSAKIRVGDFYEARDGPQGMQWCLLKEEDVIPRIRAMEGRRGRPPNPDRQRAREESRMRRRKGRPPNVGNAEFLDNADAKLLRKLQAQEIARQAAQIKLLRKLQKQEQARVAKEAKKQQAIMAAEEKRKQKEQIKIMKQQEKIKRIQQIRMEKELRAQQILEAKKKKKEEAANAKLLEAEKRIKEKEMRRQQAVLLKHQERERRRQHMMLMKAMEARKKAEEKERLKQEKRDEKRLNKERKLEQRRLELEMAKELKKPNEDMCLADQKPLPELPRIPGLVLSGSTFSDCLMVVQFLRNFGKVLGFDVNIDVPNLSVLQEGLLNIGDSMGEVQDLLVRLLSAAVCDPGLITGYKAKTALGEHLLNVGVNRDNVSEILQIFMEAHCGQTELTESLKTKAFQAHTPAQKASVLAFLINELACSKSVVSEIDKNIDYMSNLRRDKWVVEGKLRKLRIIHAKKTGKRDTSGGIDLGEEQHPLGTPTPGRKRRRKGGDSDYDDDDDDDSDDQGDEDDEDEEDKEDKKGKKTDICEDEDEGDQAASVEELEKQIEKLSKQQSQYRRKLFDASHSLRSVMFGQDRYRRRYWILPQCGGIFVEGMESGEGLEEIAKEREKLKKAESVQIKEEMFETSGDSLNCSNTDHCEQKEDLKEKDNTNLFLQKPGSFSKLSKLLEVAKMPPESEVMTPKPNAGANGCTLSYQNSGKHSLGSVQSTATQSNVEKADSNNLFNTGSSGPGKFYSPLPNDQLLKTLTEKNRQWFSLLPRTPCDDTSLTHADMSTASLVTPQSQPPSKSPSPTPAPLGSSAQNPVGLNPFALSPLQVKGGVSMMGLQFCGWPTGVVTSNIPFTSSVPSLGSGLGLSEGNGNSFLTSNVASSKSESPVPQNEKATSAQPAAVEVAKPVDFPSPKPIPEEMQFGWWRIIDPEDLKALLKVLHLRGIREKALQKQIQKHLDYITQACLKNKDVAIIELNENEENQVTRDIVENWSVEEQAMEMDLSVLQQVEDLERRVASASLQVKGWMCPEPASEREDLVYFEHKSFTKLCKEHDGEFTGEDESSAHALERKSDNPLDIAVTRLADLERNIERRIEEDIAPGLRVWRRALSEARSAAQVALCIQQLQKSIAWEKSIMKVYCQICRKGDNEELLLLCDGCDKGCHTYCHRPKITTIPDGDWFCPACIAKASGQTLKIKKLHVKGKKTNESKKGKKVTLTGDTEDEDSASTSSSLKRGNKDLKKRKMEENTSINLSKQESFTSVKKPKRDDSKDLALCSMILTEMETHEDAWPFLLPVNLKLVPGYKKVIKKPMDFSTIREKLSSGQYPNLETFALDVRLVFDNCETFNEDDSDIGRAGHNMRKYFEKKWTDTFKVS
Chain of Bromodomain-containing protein 3 (Homo sapiens) (Q15059 2-726 limits assumed): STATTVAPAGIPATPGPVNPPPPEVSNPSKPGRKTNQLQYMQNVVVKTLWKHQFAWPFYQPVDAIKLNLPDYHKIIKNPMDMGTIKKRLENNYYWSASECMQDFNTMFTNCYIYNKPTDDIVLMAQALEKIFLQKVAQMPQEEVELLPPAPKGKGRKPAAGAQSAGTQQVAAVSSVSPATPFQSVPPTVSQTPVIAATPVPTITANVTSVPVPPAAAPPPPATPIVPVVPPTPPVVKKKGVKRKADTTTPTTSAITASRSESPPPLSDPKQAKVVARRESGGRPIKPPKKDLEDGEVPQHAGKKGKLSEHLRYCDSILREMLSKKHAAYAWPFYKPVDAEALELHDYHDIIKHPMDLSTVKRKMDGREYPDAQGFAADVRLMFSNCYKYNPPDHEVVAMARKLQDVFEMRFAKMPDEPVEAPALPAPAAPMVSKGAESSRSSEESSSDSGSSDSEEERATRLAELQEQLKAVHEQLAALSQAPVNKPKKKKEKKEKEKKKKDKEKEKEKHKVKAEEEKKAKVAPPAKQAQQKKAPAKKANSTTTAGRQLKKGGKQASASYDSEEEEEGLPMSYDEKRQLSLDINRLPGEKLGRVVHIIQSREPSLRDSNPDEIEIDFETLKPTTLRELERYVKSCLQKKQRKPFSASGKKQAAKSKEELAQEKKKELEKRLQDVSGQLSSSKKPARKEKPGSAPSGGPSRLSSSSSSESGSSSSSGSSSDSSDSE
Chain of Histone acetyltransferase KAT2B (Homo sapiens) (Q92831 whole entry, looked up): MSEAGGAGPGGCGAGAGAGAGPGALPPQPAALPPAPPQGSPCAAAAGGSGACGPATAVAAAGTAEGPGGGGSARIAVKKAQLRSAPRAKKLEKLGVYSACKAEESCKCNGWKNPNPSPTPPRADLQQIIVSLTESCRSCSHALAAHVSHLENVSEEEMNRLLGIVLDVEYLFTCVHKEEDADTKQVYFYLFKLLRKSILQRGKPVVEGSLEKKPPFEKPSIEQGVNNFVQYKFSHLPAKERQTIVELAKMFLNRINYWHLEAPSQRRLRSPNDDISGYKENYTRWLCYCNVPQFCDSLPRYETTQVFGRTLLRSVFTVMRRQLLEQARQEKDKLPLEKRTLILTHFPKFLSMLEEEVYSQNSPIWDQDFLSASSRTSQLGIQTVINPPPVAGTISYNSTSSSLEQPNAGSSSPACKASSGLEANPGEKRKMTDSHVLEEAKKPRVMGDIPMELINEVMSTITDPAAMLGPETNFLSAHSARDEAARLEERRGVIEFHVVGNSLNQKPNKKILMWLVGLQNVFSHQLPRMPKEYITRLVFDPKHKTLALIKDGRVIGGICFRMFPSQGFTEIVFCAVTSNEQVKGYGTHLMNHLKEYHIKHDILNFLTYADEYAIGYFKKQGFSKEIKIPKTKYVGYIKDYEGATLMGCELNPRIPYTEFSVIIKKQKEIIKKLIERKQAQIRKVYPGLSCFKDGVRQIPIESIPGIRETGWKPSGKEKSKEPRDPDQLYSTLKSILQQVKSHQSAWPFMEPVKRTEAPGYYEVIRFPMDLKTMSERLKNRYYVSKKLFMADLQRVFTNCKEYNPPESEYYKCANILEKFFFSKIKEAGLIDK

`CCOC(=O)c1cc(OCC)cc(-c2c(C)noc2C)c1`: the values for the IC50 (in experiment [1]; on CREB-binding protein [6]; in [11]) were 7.7 µM, 49.4 µM and 3.3 µM, respectively. Besides, the ΔTm in experiment [2] is -0.2 °C; in experiment [3], 3.3 °C; on CREB-binding protein [4], -0.2 °C; in [5] it was 3.7 °C; in experiment [7], 1.1 °C; in [8], 3.6 °C. The ΔTm in experiment [9] was 3.8 °C; in experiment [10], 2.3 °C; in experiment [12], 3.8 °C; in [13] it was -0.1 °C.

Consider `Cc1noc(C)c1-c1ccc2c(c1)CN(C)C(=O)N2`, for which the ΔTm in [2] is -0.2 °C; in [3] it was 6.2 °C; on CREB-binding protein [4] it was 3.8 °C; in experiment [5], 8 °C; in [7], 3.2 °C; in experiment [8], 7.2 °C. Further, the ΔTm was 5.4 °C in [10], 6.8 °C in experiment [12] and 0.7 °C in experiment [13]. In addition, the IC50 on CREB-binding protein [6] stood at 3.4 µM.

With `Cc1noc(C)c1-c1ccccc1`, the ΔTm in experiment [14] is -0.1 °C; in experiment [2], -0.6 °C; in [3], 2.1 °C; at CREB-binding protein [4], 0.6 °C; in experiment [5], 2 °C; in [15], -0.8 °C. For the same molecule, the shift in melting temperature (ΔTm) in [7] came out at 0 °C; in [8], 1.6 °C; in experiment [9] it was 2.6 °C; in experiment [10], 0.9 °C; in [12], 1.9 °C; in [13], 0 °C. Besides, the figures for the IC50 (in experiment [1]; at CREB-binding protein [6]; in [11]) were 84.2 µM, above 200 µM and 34.3 µM, respectively.

In the case of `CCOc1cc(C(C)=O)cc(-c2c(C)noc2C)c1`, the IC50 in experiment [1] is 7.5 µM; on CREB-binding protein [6], 12.9 µM; in experiment [11], 2.3 µM. The shift in melting temperature (ΔTm) in experiment [2] is -1 °C; in experiment [3], 5.3 °C; on CREB-binding protein [4], 3.4 °C; in experiment [5], 5.1 °C; in experiment [8], 4.8 °C; in experiment [9] it was 6.5 °C. Besides, the thermal shift (ΔTm) is 3.2 °C in [10], 6 °C in experiment [12] and -0.3 °C in experiment [13].

As for `CN1CCCC1=O` [METHYLPYRROLIDONE], the IC50 on CREB-binding protein [16] was found to be 2300 µM; in experiment [17] it was 34000 µM.

Consider `CC(=O)c1cccc(-c2c(C)noc2C)c1`, for which the half-inhibitory concentration (IC50) in [1] came out at 24.6 µM; at CREB-binding protein [6], 55.7 µM; in experiment [11], 6 µM. The thermal shift (ΔTm) in experiment [2] was -0.9 °C; in [3] it was 2.6 °C; on CREB-binding protein [4], 1.2 °C; in experiment [5], 2.1 °C; in experiment [7] it was -0.2 °C; in [8] it was 2 °C. Further, the ΔTm is 1.9 °C in experiment [9], 1.3 °C in experiment [10], 2.9 °C in experiment [12] and -0.3 °C in experiment [13].

As to `Cc1noc(C)c1-c1cccc(C(C)O)c1` (racemic), the ΔTm in experiment [14] is 0.2 °C; in [2] it was -0.8 °C; in experiment [3], 5.6 °C; on CREB-binding protein [4] it was 1.5 °C; in experiment [5], 5.4 °C; in experiment [15], 0 °C. The ΔTm came to 1.6 °C in [7]; 5.3 °C in experiment [8]; 6.3 °C in experiment [9]; 3.3 °C in experiment [10]; 6.5 °C in experiment [12]; 0.2 °C in [13]. The IC50 in experiment [1] was 9.7 µM; on CREB-binding protein [6], 45.4 µM; in experiment [11] it was 4.2 µM.

Turning to `CCOc1cc(-c2c(C)noc2C)cc(C(C)O)c1` (racemic), the IC50 was found to be 4.8 µM in experiment [1], 28.1 µM at CREB-binding protein [6] and 1.6 µM in experiment [11]. Also, the ΔTm in experiment [2] was -0.9 °C; in experiment [3], 8.3 °C; on CREB-binding protein [4], 4 °C; in experiment [5], 8.5 °C; in experiment [7], 3.5 °C; in experiment [8] it was 8.5 °C. The thermal shift (ΔTm) in experiment [9] is 8 °C; in experiment [10], 6.1 °C; in [12] it was 8.9 °C; in experiment [13], 0 °C.

`CCOc1cccc(-c2c(C)noc2C)c1`: the results for the IC50 (in experiment [1]; at CREB-binding protein [6]; in experiment [11]) were 23.2 µM, 86.9 µM and 7.4 µM, respectively. For the same molecule, the ΔTm in experiment [2] was -0.9 °C; in [3], 3.7 °C; at CREB-binding protein [4] it was 0.7 °C; in experiment [5] it was 2.8 °C; in experiment [7] it was -0.4 °C; in [8], 2.7 °C. The ΔTm in experiment [9] is 4 °C; in [10], 1.3 °C; in experiment [12], 4.2 °C; in [13], -0.2 °C.

`CCOc1cc(C(=O)O)cc(-c2c(C)noc2C)c1`: the thermal shift (ΔTm) in experiment [14] is -0.1 °C; in experiment [2], -1.2 °C; in experiment [3], 2.5 °C; on CREB-binding protein [4], 2.9 °C; in experiment [5], 2.3 °C; in experiment [15] it was -0.5 °C. Also, the ΔTm was -0.8 °C in experiment [7]; 2.2 °C in [8]; 2.2 °C in experiment [9]; 1.1 °C in experiment [10]; 2.6 °C in experiment [12]; -0.1 °C in [13]. Besides, the IC50 in experiment [1] is 51.2 µM; at CREB-binding protein [6], 32.2 µM; in experiment [11] it was 28.2 µM.

Values taken from ChEMBL document CHEMBL1828554, “3,5-dimethylisoxazoles act as acetyl-lysine-mimetic bromodomain ligands” (J Med Chem, 2011).
